For orientation: IC50 means the point on the concentration scale where inhibition reaches its midpoint.

In one assay the test system is A549. Put plainly: Cytotoxicity against human A549 cells after 96 hrs by MTT assay. The format is functional, cell-based. To be noted: A549, 96 h. In short, it runs like this:
(§1)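 Cells grown in RPMI1640 with 10% FBS, 100 units/mL penicillin and 100 µg/mL streptomycin, at 37 °C in humidified 5% CO2. Seeded at 1200 cells/well; compounds added after 24 h at five concentrations (final DMSO 0.1%), triplicate wells.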
On the technique in general: Formazan colour is commonly taken as a measure of viable cells.

In a further assay the test system is Bel-7402. Put plainly: Cytotoxicity against human Bel-7402 cells after 96 hrs by MTT assay. Type of assay: functional, cell-based. To be noted: Bel-7402, 96 h. In short, it runs like this:
as §1

In another assay the test system is HCT-8. Put plainly: Cytotoxicity against human HCT8 cells after 96 hrs by MTT assay. Type of assay: functional, cell-based. To be noted: HCT-8, 96 h. In short, it runs like this:
as §1

Assay [1] concerns the target Prothrombin (Homo sapiens) (UniProt P00734). Put plainly: Inhibition of thrombin at 50 uM.
In a further assay the test system is A2780. Put plainly: Cytotoxicity against human A2780 cells after 96 hrs by MTT assay. The format is functional, cell-based. Particulars: A2780, 96 h. In short, it runs like this: as §1
A further assay concerns BGC-823. Put plainly: Cytotoxicity against human BGC-823 cells after 96 hrs by MTT assay. The format is functional, cell-based. Particulars: BGC-823, 96 h. In short, it runs like this: as §1
In assay [2] the target is T1, Tyrosine-protein phosphatase non-receptor type 1 (Homo sapiens) (UniProt P18031).
T1 sequence (whole entry): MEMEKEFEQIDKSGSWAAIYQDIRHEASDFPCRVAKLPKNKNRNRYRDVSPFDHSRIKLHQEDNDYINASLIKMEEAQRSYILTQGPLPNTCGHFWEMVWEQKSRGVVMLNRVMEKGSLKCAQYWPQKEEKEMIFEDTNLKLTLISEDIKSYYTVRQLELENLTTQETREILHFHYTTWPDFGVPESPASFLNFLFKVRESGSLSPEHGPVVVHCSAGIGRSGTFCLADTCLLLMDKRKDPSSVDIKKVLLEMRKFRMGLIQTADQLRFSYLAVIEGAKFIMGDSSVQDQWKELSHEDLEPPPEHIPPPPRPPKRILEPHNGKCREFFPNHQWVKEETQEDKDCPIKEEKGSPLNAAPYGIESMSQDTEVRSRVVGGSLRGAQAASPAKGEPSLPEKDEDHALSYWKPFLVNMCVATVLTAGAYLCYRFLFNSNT
Put plainly: Inhibition of PTP1B at 50 uM.

Active and inactive are the calls of the source. No cut-off for these calls is given here.

`COc1cc(O)cc(OC)c1O[C@@H]1O[C@H](CO)[C@@H](O)[C@H](O)[C@H]1O` [LEONURISIDE]: the IC50 with A549, in the assay with Bel-7402, in the assay with HCT-8, in the assay with A2780 and with BGC-823 was > 10 µg/mL each time. The result in assay [1] and in assay [2] was inactive.
In the case of `CC[C@H](CC[C@@H](C)[C@H]1CC[C@H]2[C@@H]3CC=C4C[C@@H](O[C@@H]5O[C@H](CO)[C@@H](O)[C@H](O)[C@H]5O)CC[C@]4(C)[C@H]3CC[C@]12C)C(C)C` [SITOGLUSIDE], the IC50 in the assay on A549, with Bel-7402, in the assay with HCT-8, in the assay on A2780 and with BGC-823 was > 10 µg/mL throughout. Moreover, the outcome in assay [1] and in assay [2] was inactive.
For the molecule `CCCCCCCCCCCCCCCc1cc(O)cc(O)c1` [CARDOL], the half-inhibitory concentration (IC50) was determined as 1.43 µM in the assay with A549; 1.93 µM in the assay with Bel-7402; 1.48 µM in the assay on HCT-8; 1.31 µM in the assay on A2780; 1.74 µM with BGC-823. Besides, the result in assay [1] and in assay [2] was inactive.
On to `CCCCCCCCCCCCCC1=C(O)/C(=C2\C(=O)Oc3c2cc(O)c(O)c3CCCCCCCCCCCCC)OC1=O`, for which the IC50 in the assay with A549, in the assay on Bel-7402, in the assay with HCT-8, in the assay with A2780 and in the assay on BGC-823 was > 10 µg/mL throughout. Moreover, the outcome in assay [1] and in assay [2] was inactive.
Regarding `CC[C@@]1(O)C(=O)OCc2c1cc1n(c2=O)Cc2cc3c(CN(C)C)c(O)ccc3nc2-1` [TOPOTECAN], the IC50 in the assay with A549 is 3.5 µM; in the assay with Bel-7402, 1.4 µM; in the assay with HCT-8 it was 1.2 µM; in the assay with A2780, 1.2 µM; in the assay on BGC-823, 3.8 µM.
`CCCCCCCCCCCCCC1=C(O)C(=O)C=C(NCCCC(=O)O)C1=O`: the IC50 in the assay on A549, in the assay on Bel-7402, in the assay on HCT-8, with A2780 and in the assay with BGC-823 was > 10 µg/mL each time. Also, the result in assay [1] and in assay [2] was inactive.
Consider `COc1cc([C@H]2c3c(cc(OC)c(O)c3OC)C[C@@H](CO)[C@@H]2CO[C@@H]2O[C@H](CO)[C@@H](O)[C@H](O)[C@H]2O)cc(OC)c1O`, for which the IC50 in the assay with A549, with Bel-7402, in the assay with HCT-8, with A2780 and with BGC-823 was > 10 µg/mL in each case. The result in assay [1] and in assay [2] was inactive.
`CCCCCc1cc(O)cc(OC)c1`: the IC50 in the assay on A549, in the assay with Bel-7402, in the assay on HCT-8, with A2780 and in the assay on BGC-823 was > 10 µg/mL each time. The result in assay [1] and in assay [2] was inactive.
Turning to `CCCCC/C=C\C/C=C\CCCCCCCc1cc(O)cc(O)c1`, the IC50 with A549 came to 1.42 µM; in the assay on Bel-7402, 1.91 µM; with HCT-8, 1.54 µM; in the assay with A2780, 1.57 µM; with BGC-823, 1.79 µM. Also, the result in assay [1] and in assay [2] was inactive.
`CCCCCCCCCCCCCC1=C(O)C(=O)C=C(O)C1=O` [Rapanone]: the IC50 in the assay on A549 was found to be 1.58 µM; in the assay on Bel-7402 it was 1.46 µM; in the assay on HCT-8, 1.52 µM; with A2780, 1.82 µM; in the assay with BGC-823, 1.89 µM. For the same molecule, the result in assay [1] and in assay [2] was inactive.
For `CC[C@H](CC[C@@H](C)[C@H]1CC[C@H]2[C@@H]3CC=C4C[C@@H](O)CC[C@]4(C)[C@H]3CC[C@]12C)C(C)C` [BETA-SITOSTEROL], the IC50 with A549, with Bel-7402, with HCT-8, in the assay on A2780 and in the assay with BGC-823 was > 10 µg/mL throughout. In addition, the outcome in assay [1] and in assay [2] was inactive.
`COc1cc(O[C@@H]2O[C@H](CO)[C@@H](O)[C@H](O)[C@H]2O)cc(OC)c1O` [KOABURASIDE]: the IC50 in the assay with A549, in the assay on Bel-7402, in the assay on HCT-8, in the assay with A2780 and in the assay on BGC-823 was > 10 µg/mL in each case. Moreover, the result in assay [1] and in assay [2] was inactive.
For the molecule `CCCCCCCC/C=C\CCCCCCCc1cc(O)cc(O)c1`, the IC50 in the assay on A549 turned out to be 0.46 µM; with Bel-7402, 1.07 µM; with HCT-8 it was 0.78 µM; in the assay with A2780 it was 1.06 µM; in the assay on BGC-823, 1.43 µM. Further, the outcome in assay [1] and in assay [2] was inactive.
In the case of `Oc1cc(O)c2c(c1)O[C@H](c1ccc(O)c(O)c1)[C@@H](O)C2` [CIANIDANOL], the IC50 in the assay with A549, with Bel-7402, in the assay with HCT-8, in the assay with A2780 and with BGC-823 was > 10 µg/mL throughout. For the same molecule, the result in assay [1] and in assay [2] was inactive.
